Laboratory results taken from ChEMBL document CHEMBL4350999, “Enhanced tumor retention of NTSR1-targeted agents by employing a hydrophilic cysteine cathepsin inhibitor” (Eur J Med Chem, 2019).

Assay: Drug uptake in blood of SCID mouse xenografted with human HT-29 cells using 177Lu labelled compound at 0.37 MBq/mouse, iv co-treated with D-lysine at 40 mg/kg measured at 24 hrs by gamma counter analysis
Assay type: ADME, organism-based
Conditions: in vivo
Summary of the method: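 Female SCID mice bearing s.c. flank HT-29 xenografts (5 × 10^6 cells in Matrigel, ~80 mm3). Given 10 μCi (0.37 MBq) 177Lu conjugate i.v. by tail vein; groups sacrificed at 4, 24, 72 h. Tissues weighed and gamma-counted as %ID/g, excretion as %ID; n = 5, mean ± SD. Blocking arms: colchicine 1 mg/kg i.p. beforehand, or D-lysine 40 mg/kg co-injected.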

A Drug uptake of 0.02 % ID/g was found for `Cc1cc(O)cc(C)c1C[C@H](NC(=O)[C@@H]1CCCN1C(=O)[C@H](CCCNC(=N)N)NC(=O)[C@H](CCCNC(=N)N)N(C)C(=O)[C@@H]1CCCN1C(=O)[C@H](CCCCN)NC(=O)[C@@H](CO)NC(=O)[C@@H](CO)NC(=O)[C@@H](CO)NC(=O)[C@H](Cc1cn(CCNC(=O)[C@H](CCCNC(=N)N)NC(=O)[C@H](CC(C)C)NC(=O)C2OC2C(=O)O)nn1)NC(=O)CN1CCN(CC(=O)O)CCN(CC(=O)O)CCN(CC(=O)O)CC1)C(=O)N[C@H](C(=O)N[C@@H](CC(C)C)C(=O)O)C(C)(C)C` (stereo partly specified) in this work.
